Results published in ChEMBL document CHEMBL4024754, “Development of Potent, Protease-Resistant Agonists of the Parathyroid Hormone Receptor with Broad β Residue Distribution” (J Med Chem, 2017).
The source made the active and inactive calls. No cut-off for these calls is given here. Numbered stars: 1 amine (or outer) side, 2 acyl side, 3 side chain; on linkers, the order of the positions; unused ones are H or OH. Square brackets hold non-standard residues; d marks the D form. Peptide text beside a SMILES is read from it. * marks the point of attachment. NH(1S,2S-2-CONH2-cPent) = NC(=O)[C@H]1CCC[C@@H]1N*; ACPC(1S,2S) = N[C@H]1CCC[C@@H]1C(=O)*; X1 = O=C([C@H]1CCC[C@@H]1N[*:1])[*:2]; X2 = O=C([C@H]1CNC[C@@H]1N[*:1])[*:2]; hArg = N=C(N)NCCCC[C@H](N)C(=O)O; Aib = CC(C)(N)C(=O)O

Legend:
[1] = target: T1, Parathyroid hormone/parathyroid hormone-related peptide receptor (Homo sapiens, UniProt Q03431); test: Agonist activity at human PTH1 receptor expressed in human GP2.3 cells assessed as induction of cAMP after 12 to 20 mins by luciferase reporter gene assay; format: functional, cell-based; conditions: read-out: EC50
T1 sequence (Q03431 whole entry): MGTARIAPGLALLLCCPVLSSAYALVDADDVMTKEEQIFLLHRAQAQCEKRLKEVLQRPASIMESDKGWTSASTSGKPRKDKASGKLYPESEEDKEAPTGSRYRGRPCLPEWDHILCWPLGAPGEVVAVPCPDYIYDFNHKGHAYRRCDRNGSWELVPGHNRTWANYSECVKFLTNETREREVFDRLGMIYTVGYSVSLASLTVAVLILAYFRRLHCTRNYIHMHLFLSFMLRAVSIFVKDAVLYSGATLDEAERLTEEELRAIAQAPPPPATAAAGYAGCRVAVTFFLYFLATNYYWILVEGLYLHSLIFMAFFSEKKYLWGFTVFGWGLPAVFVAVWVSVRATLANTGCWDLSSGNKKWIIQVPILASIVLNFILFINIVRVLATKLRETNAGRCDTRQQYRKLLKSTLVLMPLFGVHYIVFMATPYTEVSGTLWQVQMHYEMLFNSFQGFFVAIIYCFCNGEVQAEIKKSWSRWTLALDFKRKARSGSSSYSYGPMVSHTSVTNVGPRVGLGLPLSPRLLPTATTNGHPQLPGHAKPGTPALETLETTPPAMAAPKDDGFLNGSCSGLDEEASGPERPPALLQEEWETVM

pepsin = test: Stability in simulated gastric fluid assessed as pig pepsin-mediated proteolysis by measuring half life at 40 uM by RP-HPLC analysis; format: ADME, Sus scrofa; conditions: simulated gastric fluid with pig pepsin
Method in brief: (§1)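 Peptide at 200 μM (from 1 mM stock in 10 mM acetic acid) incubated at 37 °C in fresh SGF (NaCl, porcine pepsin, HCl, pH ~1.2). Quenched by 10× PBS to neutral pH (40 μM). Duplicate reactions. Intact peptide measured by RP-HPLC peak area. For bioactivity, samples diluted into CO2-independent medium and added to luciferin-loaded GP2.3 cells at 100 nM−0.1 nM final.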

Blood = test: Drug level in CD1 mouse blood at 20 nmol/kg, sc measured up to 2 hrs; format: ADME, organism-based; conditions: in vivo
Method in brief: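 Female CD1 mice, n = 5, 20 nmol/kg subcutaneously in citrate/NaCl/Tween-80 vehicle, pH 5.0. 2 μL serum from timed bleeds, mixed with CO2-independent medium, added to GP2.3 cells. Luminescence converted to peptide concentration via a standard curve.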

[2] = Half life in Sprague-Dawley rat kidney homogenates at 12 uM by HPLC-MS analysis; format: ADME, tissue-based
Method in brief: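 Kidney homogenate (2.5 mg protein/mL, pH 7.4 Tris) spiked with peptide at 50 μg/mL (~12 μM), 37 °C, sampled 0−120 min. […] C18 UHPLC–Orbitrap MS quantified via y32 ion area ratio against calibration standards. Exponential decay fit, mean ± SD of two replicates.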

[3] = Drug metabolism in Sprague-Dawley rat kidney homogenates assessed as protease-mediated metabolite formation at 12 uM after 4 hrs by MALDI-TOF-MS analysis; format: ADME, tissue-based; conditions: tissue homogenate
Method in brief: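 Perfused female Sprague-Dawley kidney homogenate in 50 mM Tris-HCl pH 7.4, diluted to 2.5 mg protein/mL. Peptide spiked at 50 μg/mL (~12 μM) and incubated at 37 °C. Timed samples quenched with equal volume 1% TFA, centrifuged, dried, reconstituted in 0.1% formic acid, mixed with DHB matrix. Fragments identified by MALDI-TOF MS.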

[4] = target: T2, Parathyroid hormone/parathyroid hormone-related peptide receptor (Homo sapiens) (UniProt Q03431); test: Agonist activity at human PTH1 receptor expressed in human GP2.3 cells assessed as induction of cAMP at 0.1 to 100 nM preincubated with SIF for 10 mins followed by compound transfer to GP2.3 cells by luciferase reporter gene assay; format: functional, cell-based
T2 sequence (whole entry): T1 sequence (Q03431 whole entry)
Method in brief: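 Simulated intestinal fluid containing pancreatin, pH 6.8, prepared fresh and kept at 37 °C. Peptide incubated in it as for gastric fluid. Quenched 1:1 with 50% acetonitrile/1% TFA. Quenched samples serially diluted in CO2-independent medium and applied to luciferin-preloaded GP2.3 cells at 100−0.1 nM final. Luminescence read. Two technical replicates.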

[5] = target: T2, Parathyroid hormone/parathyroid hormone-related peptide receptor (Homo sapiens); test: Agonist activity at human PTH1 receptor expressed in human GP2.3 cells assessed as induction of cAMP at 0.1 to 100 nM preincubated with SGF for 4 hrs followed by compound transfer to GP2.3 cells by luciferase reporter gene assay; format: functional, cell-based; method in brief: as §1
[6] = target: T2, Parathyroid hormone/parathyroid hormone-related peptide receptor (Homo sapiens); test: Displacement of [125I]-PTH(1 to 34 residues) from R0 state of human PTHR1 expressed in African green monkey COS7 cell membranes incubated for >1 hr in presence of GTPgammaS by gamma radiation method
[7] = target: T2, Parathyroid hormone/parathyroid hormone-related peptide receptor (Homo sapiens); test: Agonist activity at human PTH1 receptor expressed in human GP2.3 cells assessed as induction of cAMP at 12 uM preincubated with Sprague-Dawley rat kidney homogenates for 60 mins followed by compound transfer to GP2.3 cells measured after 12 to 20 mins by luciferase reporter gene assay; format: functional, cell-based
Method in brief: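 Female Sprague-Dawley rat kidney homogenate (50 mM Tris-HCl pH 7.4, 2000g supernatant). 1 mM peptide stock diluted 1:85 (~12 μM), incubated at indicated times. Quenched 1:1 with acetonitrile/TFA solution, diluted to 1000−1 nM, and added 1:10 to GP2.3 cells preincubated 30 min with 0.5 mM D-luciferin. Sigmoidal variable-slope fit. Two replicates.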

[8] = target: T2, Parathyroid hormone/parathyroid hormone-related peptide receptor (Homo sapiens); test: Agonist activity at human PTH1 receptor expressed in human GP2.3 cells assessed as induction of cAMP after 12 to 20 mins by luciferase reporter gene assay relative to PTH(1 to 34 residues)-NH2; format: functional, cell-based
[9] = target: T2, Parathyroid hormone/parathyroid hormone-related peptide receptor (Homo sapiens); test: Agonist activity at human PTH1 receptor expressed in human GP2.3 cells assessed as induction of cAMP at 0.1 to 100 nM preincubated with protease activity quenched SIF followed by compound transfer to GP2.3 cells by luciferase reporter gene assay; format: functional, cell-based
Method in brief: (§2)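 Control samples: simulated gastric fluid neutralized with 10× PBS, or intestinal fluid mixed with acetonitrile/TFA quench solution, before adding peptide. Gastric controls held up to 4 h. Then diluted and tested on luciferin-loaded GP2.3 cells at 100−0.1 nM final, alongside freshly prepared peptide.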

Mus musculus [10] = test: In vivo induction of excessive bloodstream calcium concentration in CD1 mouse at 20 nmol/kg, sc after 2 hrs by Ca2+/pH analyzer; format: organism-based
Method in brief: (§3)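 Female CD1 mice (9−12 weeks), n = 5, given 20 nmol/kg subcutaneously in 10 mM citrate/150 mM NaCl/0.05% Tween-80, pH 5.0. Tail vein blood taken before and at times after dosing. Ca2+ measured by Ca2+/pH analyzer. One-way ANOVA with Dunnett's test vs vehicle. Mean ± SEM.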

Mus musculus [11] = test: In vivo induction of excessive bloodstream calcium concentration in CD1 mouse at 20 nmol/kg, sc up to 2 hrs by Ca2+/pH analyzer; format: organism-based; method in brief: as §3
[12] = target: T2, Parathyroid hormone/parathyroid hormone-related peptide receptor (Homo sapiens); test: Agonist activity at human PTH1 receptor expressed in human GP2.3 cells assessed as induction of cAMP at 0.1 to 100 nM preincubated with protease activity quenched SGF up to 4 hrs followed by compound transfer to GP2.3 cells by luciferase reporter gene assay; format: functional, cell-based; method in brief: as §2

- EC50 [1]: 480 to 780 pM
- half-life at 40 µM (pepsin): 4 h
- Drug uptake (Blood): Not Active
- half-life at 12 µM [2]: 0.517 h
- Drug metabolism [3]: Metabolite_Notdetected
- Activity [4]: Active
- Activity [5]: Active
- inhibition [6]: Active
- Activity [7]: Active
- fold change (FC) [8]: 7.1 to 9.5
- Activity [9]: Active
- Activity [12]: Active
Compound: CSCC[C@H](NC(=O)[C@H]1CCC[C@@H]1NC(=O)[C@H](CCC(N)=O)NC(=O)[C@H]1CCC[C@@H]1NC(=O)[C@H](CCC(=O)O)NC(=O)C(C)(C)NC(=O)[C@@H](NC(=O)[C@H]1CCC[C@@H]1N)C(C)C)C(=O)N[C@@H](Cc1cnc[nH]1)C(=O)N[C@@H](CCC(N)=O)C(=O)N[C@@H](CCCCNC(=N)N)C(=O)N[C@@H](C)C(=O)N[C@@H](CCCCN)C(=O)N[C@H]1CCC[C@@H]1C(=O)N[C@@H](CC(C)C)C(=O)N[C@@H](CC(N)=O)C(=O)N[C@@H](CO)C(=O)N[C@H]1CCC[C@@H]1C(=O)N[C@@H](CCCNC(=N)N)C(=O)N[C@@H](CCCNC(=N)N)C(=O)N[C@H](C(=O)N[C@H]1CNC[C@@H]1C(=O)N[C@@H](Cc1c[nH]c2ccccc12)C(=O)N[C@@H](CC(C)C)C(=O)N[C@@H](CCCNC(=N)N)C(=O)N[C@H]1CNC[C@@H]1C(=O)N[C@@H](CCCCN)C(=O)N[C@@H](CC(C)C)C(=O)N[C@@H](CCC(N)=O)C(=O)N[C@H]1CCC[C@@H]1C(=O)N[C@H](C(=O)N[C@@H](Cc1cnc[nH]1)C(=O)N[C@@H](CC(N)=O)C(=O)N[C@H]1CCC[C@@H]1C(N)=O)C(C)C)C(C)C ({ACPC(1S,2S)}-V[Aib]E[X1]Q[X1]MHQ[hArg]AK[X1]LNS[X1]RRV[X2]WLR[X2]KLQ[X1]VHN-{NH(1S,2S-2-CONH2-cPent)})
- Activity (Mus musculus [10]): Non-Toxic
- Activity (Mus musculus [11]): Toxic
